A number with no mark means an inactive call. Inconclusive results are not listed. The source made the active and inactive calls.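 Rule for the calls, unless noted: active = cell viability at or below a set limit in both duplicate runs, the limit being the all-compound median minus 4 SD (cut at about 23% in these data, passing the limit was not always enough); inconclusive = no clear call, values can overlap the other calls; inactive = the rest.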
Tests used:
[1] = S. cerevisiae growth inhibition in permissive medium (OD615), pilot counter-assay for S. cerevisiae lifespan shortening project, permissive growth control (AID 705;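 active = growth inhibition above 25% in both replicates, a cutoff set 3 SD above the mean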); details: OD615, 24 h, at 10 µM, stronger effect = higher value
Outline: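 System – S. cerevisiae with engineered DeaD lifespan system · Buffer or medium – SC raffinose/galactose permissive medium · Schedule – cells pre-grown 4 h, then 24 h compound exposure, 30 °C humidified · Technique – culture turbidity as optical density at 615 nm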

[2] = S. cerevisiae growth inhibition in restrictive medium, OD615, pilot screen, restrictive growth control, yeast lifespan reduction project (AID 706;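 active = growth inhibition above a set limit, 3 SD over mean compound inhibition, in both replicates, cut at about 43% in these data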;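 note: modified DeaD lifespan yeast strain shifted to restrictive glucose medium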); details: OD615, 48 h, at 10 µM, stronger effect = higher value
Outline: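 Material: engineered S. cerevisiae DeaD strain / Medium: glucose-based CSMM-D restrictive medium / Compound: single dose of 10 µM compound final, 0.25% DMSO / Timing: 4 h pre-incubation, 48 h exposure at 30 °C / Technique: OD615 absorbance reading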

[3] = doxorubicin toxicity protection in MRP-1 cells – H69AR cells, CellTiter-Glo, duplicate, MRP-1 activator project, pilot screen (AID 807;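 active = viability increase at or above a cutoff of the median across tested compounds plus 3 SD, cut at about 8.5% in these data, passing the limit was not always enough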;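 note: compound pretreatment 18-22 h then 72 h combined with doxorubicin; 0% = doxorubicin alone and 100% = vehicle without doxorubicin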); details: H69AR viability with doxorubicin, CellTiter-Glo luminescence; at 10 µM; stronger effect = higher value
[4] = viability of HCT116 without oncogenic beta-catenin – human colon tumor cells, pilot screen (AID 823); details: HCT116 beta-catenin knockout viability, CellTiter-Glo, 60 h; at 10 µM; stronger effect = lower value;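 note: 0% = wells killed by 20 µM Hyamine and 100% = untreated DMSO cell wells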
[5] = viability of PTEN-null HCT116 cells – cell-based, HCT116 clonal line, CellTiter-Glo, pilot screen (AID 824;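 active = viability at or below 27.92% in each of two runs, the all-compound median minus 4 SD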;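 note: 0% = 20 µM Hyamine control and 100% = vehicle cell control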); details: HCT116 PTEN-deleted viability, 60 h, at 10 µM, stronger effect = lower value
[6] = RAM pathway blockade in budding yeast – dse1pr::URA3 reporter, 5-FOA selection, pilot screen (AID 869;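 active = inhibition over a set limit, the all-compound mean plus 3 SD, in both replicate runs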;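 note: 0% = DMSO wells with no growth and 100% = 10 µM 1-NA-PP1 with full growth; RAM network block rescues cells from 5-FOA so hits raise OD615 growth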); details: S. cerevisiae dse1pr::URA3 5-FOA growth, OD615, 2 d; at 10 µM; stronger effect = higher value; strain carries analog-sensitive mutant Cbk1 kinase
[7] = RAM signaling pathway blockade in yeast – S. cerevisiae, Pdr1DBD-CYC8 efflux-inhibited sensitized strain, primary screen (AID 1298;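 active = RAM network inhibition above 8.4% in each of two replicates, 3 SD over the compound average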;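 note: 0% = DMSO untreated cells without growth and 100% = 10 µM 1-NA-PP1 full growth; higher means more yeast growth rescued from 5-FOA killing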); details: S. cerevisiae cbk1-as DSE1-URA3 strain, 5-FOA growth OD615, 2 d; at 50 µM; stronger effect = higher value

Row | Structure (SMILES) | growth inhibition [1] | growth inhibition [2] | viability increase [3] | viability [4] | viability [5] | inhibition [6] | RAM network inhibition [7]
1 | CCSc1nnc(NC(=O)c2ccccc2)s1 | -19.1% | 0.02% | 1.94% | 95.2% | 98.7% | 1.25% | 4.7%
2 | Cn1c(CSc2nc3ccccc3s2)n[nH]c1=S | -6.41% | 1.9% | -3.16% | 96.9% | 94.6% | 0.23% | 0.95%
3 | Cc1cc2ccccc2n1CCNC(=O)C(C)(C)C | 3.07% | 7.19% | -0.5% | 96.6% | 103% | 1.72% | -1.8%
4 | CCN(CC)S(=O)(=O)c1ccc(-c2nnco2)cc1 | -23.5% | -16.6% | -0.57% | 100% | 97.9% | 3.09% | 1.46%
5 | CC1CCN(c2nc3ccccc3nc2C(C#N)S(=O)(=O)c2ccccc2)CC1 (stereo unspecified) | -32.5% | -14.6% | -2.55% | 91.4% | 95.1% | 1.22% | 4.37%
6 | Cn1nc(-c2ccc(Cl)cc2)c2cc(C(=O)N3CCN(c4ccccc4)CC3)sc21 | -0.325% | -3.28% | -5.26% | 71.2% | 72.2% | 3.44% | 5.19%
7 | CC(C)CCN(C)C1CCN(C(=O)Nc2c(F)cccc2F)CC1 | 0.53% | -12.6% | -3.34% | 90.6% | 91.7% | 1.56% | 0.26%
8 | O=C(Cc1cccs1)NCCn1ccc2ccccc21 | -14.2% | -11.5% | -1.16% | 90.3% | 87.1% | 0.32% | 9.88%
9 | CCN1CCN(C(c2cccs2)C(C)NC(=O)C(C)C)CC1 (stereo unspecified) | -3.71% | 2.65% | -2.01% | 98% | 92.2% | -0.3% | 3.86%
10 | O=C(NC1CCN(Cc2ccccc2)CC1)c1ccccc1F | -3.78% | -11.1% | -1.39% | 95% | 98.9% | 2.02% | -0.41%
11 | CC(=O)NCC(=O)OCC(=O)c1ccc(C)cc1 | 1.93% | -5.04% | -0.54% | 97.6% | 94.9% | 1.21% | -0.06%
12 | Cc1ccccc1OCC(=O)Nc1ccccc1N1CCOCC1 | -1.63% | 6.71% | -5.31% | 91.7% | 84.7% | 1.22% | 6.55%
13 | CCOc1ccc(N(C(C)C(=O)Nc2ccc(OC)cc2)S(C)(=O)=O)cc1 (stereo unspecified) | -10.2% | -1.65% | 0.78% | 103% | 90.2% | 1% | 3.17%
14 | CC(C)OC(=O)c1nnc(Cc2ccc(Cl)cc2)o1 | -6.46% | 9.87% | 0.7% | 102% | 102% | -0.06% | 1.93%
15 | Cc1ccc(-c2n[nH]c(=S)n2C)cc1 | -2.22% | 11.2% | -1.46% | 97.5% | 101% | 2.21% | 3.7%
16 | CN(C)c1ccc(C2C3C(=O)NC(=O)C3ON2c2ccc(Cl)cc2)cc1 (stereo unspecified) | -0.19% | 2.37% | -0.83% | 102% | 98.6% | 0.735% | 4.07%
17 | Cc1c(C(=O)NCc2cccnc2)sc2nc(-c3ccccc3)cn12 | -4.69% | 8.62% | 0.16% | 101% | 89.5% | 2.61% | 7.67%

Row | Structure (SMILES) | growth inhibition [1] | growth inhibition [2] | viability increase [3] | viability [4] | viability [5] | inhibition [6] | RAM network inhibition [7]
18 | CCCn1c(CNc2ccc(Br)cc2)nc2ccccc21 | -11.7% | -9.32% | -3.5% | 88.2% | 82.7% | 1.47% | 1.62%
19 | Cc1[nH]c(C)c2c(=O)n(-c3ccccc3)ncc12 | -19.9% | -17.5% | 0.12% | 101% | 102% | 1.31% | 2.55%
20 | CC1=C(C(=O)OCc2ccccc2)C(c2ccco2)C2=C(CC(C)(C)CC2=O)N1 (stereo unspecified) | -13.1% | -7.33% | -6.3% | 71.9% | 67.5% | 2.4% | 1.23%
21 | CCc1cc2c(NCC3CCCO3)ncnc2s1 (stereo unspecified) | 2.17% | 9.07% | 0.8% | 102% | 95.6% | 0.34% | 4.46%
22 | O=C(NCc1ccco1)C1CCCN(S(=O)(=O)c2cccc3cccnc23)C1 (stereo unspecified) | -10.6% | -8.38% | -4.15% | 96.4% | 94.4% | 0.595% | 0.89%
23 | COC(=O)C1=COC(C)C2CN3CCc4c([nH]c5ccccc45)C3CC12 (stereo unspecified) | -14.5% | 1.04% | -4.71% | 77.4% | 86% | 1.6% | 7.8%
24 | O=C(c1cc(-c2ccccc2)nc2ccccc12)N1CCOCC1 | -4.54% | -9.07% | -3.82% | 102% | 90.8% | -0.135% | 1.87%
25 | COc1cccc(N2C(=O)C3CCCN3C2c2ccc(Cl)cc2)c1 (stereo unspecified) | 3.31% | 17.5% | -2.51% | 95.2% | 87% | 1.21% | 2.53%
26 | CCS(=O)(=O)n1nc(-c2ccccc2)cc1N | -3.12% | -16.4% | -1.52% | 98.7% | 96.7% | 0.555% | 1.53%
27 | COc1ccc(N2CCN(C(=O)C3CCCN(S(=O)(=O)c4cccc5cccnc45)C3)CC2)cc1 (stereo unspecified) | 7.46% | -2.35% | -3.75% | 69.6% | 68.2% | 0.045% | 2.71%
28 | Cc1cc(Nc2ccc(F)cc2C)n2ncnc2n1 | -3.29% | -0.445% | 0.05% | 108% | 101% | 1.8% | 5.54%
29 | COc1ccc(C2CC(=O)N3CN(c4ccc(C)c(Cl)c4)CSC3=C2C#N)cc1OC (stereo unspecified) | 2.02% | 21.1% | -4.27% | 85.7% | 93.6% | 0.435% | -1.09%
30 | CC(C)(C)NC(=O)C1CCCN(S(=O)(=O)c2cccc3cccnc23)C1 (stereo unspecified) | -5.03% | 3.88% | -2.62% | 103% | 96.1% | 1.6% | 0.52%
31 | CCN(CC)CC(=O)Nc1cc(C)c2c(=O)oc3ccccc3c2n1 | -15.1% | -19.2% | -3.1% | 96.1% | 91.6% | 1.04% | 6.81%
32 | Cc1cccc(NC(=O)Nc2ccc(C#N)cc2)n1 | -15.2% | -6.73% | -5.92% | 18.1% (active) | 17.4% (active) | -0.505% | 3.51%
33 | CS(=O)(=O)N(CC(=O)NCc1ccco1)c1ccc(Cl)c(C(F)(F)F)c1 | -19% | -22.3% | -3.58% | 92.8% | 88.2% | 0.705% | 7.07%

Source: PubChem BioAssay
